Active and inactive are the calls of the source. No cut-off for these calls is given here.
Key:
A-375 [1] = assay: Induction of cell cycle arrest in human A375 cells assessed as accumulation at G0/G1 phase at 10 nM by propodium iodide staining based flow cytometric analysis; assay type: functional
Procedure, shortened: (§1)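 DNA was stained with propidium iodide and analysed by flow cytometry. Histograms give the fraction of cells in G0/G1, S and G2/M phases.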

A549 [2] = assay: Induction of apoptosis related protein expression in human A549 cells assessed as increase in HSP60 expression at 20 uM incubated for 12 hrs by apoptosis antibody array; assay type: functional, cell-based
A-375 [3] = assay: Induction of morphological changes in human A375 cells at 20 uM by phase contrast microscopy; assay type: functional, cell-based
A-375 [4] = assay: Induction of apoptosis in human A375 cells at 1 uM incubated for 24 hrs by FITC-Annexin V staining based assay (reference value: 0.03 +/- 0.9%); assay type: functional
A-375 [5] = assay: Cytotoxicity in human A375 cells assessed as reduction in cell viability at 0.001 to 100 uM incubated for 24 to 48 hrs by LDH assay; assay type: functional, cell-based
Procedure, shortened: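 LDH released into the culture medium after plasma membrane damage was quantified and expressed as percentage cytotoxicity.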

A549 [6] = assay: Induction of apoptosis in human A549 cells assessed as necrosis cells level at 1 uM incubated for 24 hrs by FITC-Annexin V staining based assay (reference value: 0.3%); assay type: functional
A-375 [7] = assay: Induction of apoptosis in human A375 cells at 1 uM by TUNEL assay; assay type: functional, cell-based
A549 [8] = assay: Cytotoxicity in human A549 cells assessed as reduction in cell viability incubated for 48 hrs by MTT assay; assay type: functional, cell-based; conditions: Homo sapiens, A549, 48 h; read-out: IC50
Procedure, shortened: (§2)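 MTT viability assay on A375 melanoma, A549 lung adenocarcinoma and WI-38 normal lung fibroblast cells after 24 and 48 h treatment. IC50 values are in µM, expressed as mean ± SD.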

A-375 [9] = assay: Induction of apoptosis in human A375 cells assessed as increase in caspase-8 levels at 1 uM incubated for 12 hrs by spectrofluorometry; assay type: functional, cell-based
A549 [10] = assay: Induction of morphological changes in human A549 cells at 20 uM by phase contrast microscopy; assay type: functional, cell-based
A-375 [11] = assay: Inhibition of colony formation in human A375 cells at 1 nM by crystal violet staining based assay; assay type: functional, cell-based
A549 [12] = assay: Induction of DNA fragmentation in human A549 cells after 3 hrs by chemometec-DNA fragmentation assay relative to control; assay type: functional
A-375 [13] = assay: Induction of morphological changes in human A375 cells assessed as change in shape of cells from spindle to spherical at 1 uM by atomic force microscopy; assay type: functional, cell-based
A549 [14] = assay: Induction of apoptosis in human A549 cells assessed as increase in caspase-3 levels at 1 uM incubated for 12 hrs by spectrofluorometry; assay type: functional, cell-based
A549 [15] = assay: Induction of apoptosis related protein expression in human A549 cells assessed as increase in Cyt-c expression at 20 uM incubated for 12 hrs by apoptosis antibody array; assay type: functional, cell-based
A-375 [16] = assay: Suppression of cell number in human A375 cells at 20 uM by phase contrast microscopy; assay type: functional, cell-based
A-375 [17] = assay: Induction of apoptosis in human A375 cells assessed as increase in caspase-3 levels at 1 uM incubated for 12 hrs by spectrofluorometry; assay type: functional, cell-based
A549 [18] = assay: Induction of mitochondrial membrane potential changes in human A549 cells at 1 uM by JC1 staining based fluorimetry; assay type: functional, cell-based
Procedure, shortened: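 Mitochondrial membrane potential was assessed with the ratiometric dye JC1. Depolarization appears as lower red and higher green fluorescence, and the red/green intensity ratio was quantified.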

A549 [19] = assay: Induction of DNA fragmentation in human A549 cells after 4 hrs by agarose gel electrophoresis; assay type: functional, cell-based
A549 [20] = assay: Induction of morphological changes in human A549 cells assessed as change in shape of cells from spindle to spherical at 1 uM by atomic force microscopy; assay type: functional, cell-based
A549 [21] = assay: Induction of apoptosis in human A549 cells assessed as induction of nuclear changes with DNA fragmentation at 1 uM by Hoechst 33342 nuclear staining based assay; assay type: functional, cell-based
Procedure, shortened: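 Hoechst 33342 nuclear staining of treated A549 or A375 cells. Nuclear condensation and fragmentation were examined by fluorescence microscopy against untreated control.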

A549 [22] = assay: Cytotoxicity in human A549 cells assessed as reduction in cell viability incubated for 24 hrs by MTT assay; assay type: functional, cell-based; conditions: Homo sapiens, A549, 24 h; read-out: IC50; procedure, shortened: as §2
A549 [23] = assay: Induction of apoptosis in human A549 cells assessed as increase in caspase-8 levels at 1 uM incubated for 12 hrs by spectrofluorometry; assay type: functional, cell-based
A-375 [24] = assay: Induction of DNA fragmentation in human A375 cells after 4 hrs by agarose gel electrophoresis; assay type: functional, cell-based
A549 [25] = assay: Induction of apoptosis related protein expression in human A549 cells assessed as increase in CD40 expression at 20 uM incubated for 12 hrs by apoptosis antibody array; assay type: functional, cell-based
A549 [26] = assay: Induction of intracellular ROS generation in human A549 cells at 1 uM by DCFDA dye based fluorescence assay relative to control; assay type: functional
Procedure, shortened: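 Intracellular ROS in A549 cells was measured with the DCFDA probe over 1-100 µM, with paclitaxel as positive control. Readout is fold change in fluorescence intensity relative to untreated control.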

A-375 [27] = assay: Induction of apoptosis in human A375 cells assessed as increase in caspase-2 levels at 1 uM incubated for 12 hrs by spectrofluorometry; assay type: functional, cell-based
A549 [28] = assay: Induction of GSH depletion in human A549 cells by fluorimetry; assay type: functional, cell-based
[29] = Antioxidant activity assessed as DPPH radical scavenging activity at 1 to 1000 ug/ml incubated for 30 mins by spectrophotometry; assay type: functional
A549 [30] = assay: Induction of apoptosis in human A549 cells assessed as cytochrome-c release after 6 to 8 hrs by Raman spectral imaging analysis; assay type: functional, cell-based
A-375 [31] = assay: Induction of DNA damage in human A375 cells after 4 hrs by Raman spectral imaging analysis; assay type: functional, cell-based
A-375 [32] = assay: Inhibition of mitochondrial membrane potential in human A375 cells at 1 uM by TMRE staining based assay; assay type: functional, cell-based
A549 [33] = assay: Induction of apoptosis related protein expression in human A549 cells assessed as increase in Bad expression at 20 uM incubated for 12 hrs by apoptosis antibody array; assay type: functional, cell-based
A-375 [34] = assay: Cytotoxicity in human A375 cells assessed as reduction in cell viability incubated for 24 hrs by MTT assay; assay type: functional, cell-based; conditions: Homo sapiens, A-375, 24 h; read-out: IC50; procedure, shortened: as §2
A549 [35] = assay: Inhibition of colony formation in human A549 cells at 1 nM by crystal violet staining based assay; assay type: functional, cell-based
A549 [36] = assay: Induction of apoptosis in human A549 cells at 1 uM by APOP assay; assay type: functional, cell-based
Procedure, shortened: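 APOPercentage dye uptake in treated A549 cells, which stain purple-red in early apoptosis when phosphatidylserine is translocated. Accumulated dye was then quantified against unstained untreated controls.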

A549 [37] = assay: Induction of apoptosis related protein expression in human A549 cells assessed as increase in Bim expression at 20 uM incubated for 12 hrs by apoptosis antibody array; assay type: functional, cell-based
A549 [38] = assay: Induction of apoptosis in human A549 cells assessed as early apoptotic cells level at 1 uM incubated for 24 hrs by FITC-Annexin V staining based assay (reference value: 0.01%); assay type: functional
A549 [39] = assay: Induction of cell cycle arrest in human A549 cells assessed as accumulation at G2/M phase at 10 nM by propodium iodide staining based flow cytometric analysis (reference value: 7%); assay type: functional; procedure, shortened: as §1

Question: For `COc1cc(C2Oc3cc(-c4cc(=O)c5c(O)cc(O)cc5o4)ccc3OC2/C=C2\C(=O)ON=C2c2ccc(Cl)cc2)ccc1O` (centres undefined), which Activity (A-375 [1]) is on record?
Answer: The Activity was “Active”.

Question: What about the Activity (A549 [2]) of the same molecule?
Answer: Its Activity is “Active”.

Question: What about the Activity (A-375 [3]) of the same molecule?
Answer: The Activity was “Active”.

Question: What about the Activity (A-375 [4]) of the same molecule?
Answer: Its Activity is 39%.

Question: And the Activity (A-375 [5])?
Answer: The Activity was “Active”.

Question: What about the Activity (A549 [6]) of the same molecule?
Answer: Its Activity is 13%.

Question: And the Activity (A-375 [7])?
Answer: The Activity was “Active”.

Question: What about the IC50 (A549 [8]) of the same molecule?
Answer: The IC50 was 1200 nM.

Question: What about the Activity (A-375 [9]) of the same molecule?
Answer: The Activity was “inactive”.

Question: And the Activity (A549 [10])?
Answer: The Activity was “Active”.

Question: And the inhibition (A-375 [11])?
Answer: The inhibition was “Active”.

Question: And the Activity (A549 [12])?
Answer: The Activity was 14.5%.

Question: And the Activity (A-375 [13])?
Answer: The Activity was “Active”.

Question: What about the Activity (A549 [14]) of the same molecule?
Answer: The Activity was “Active”.

Question: What about the Activity (A549 [15]) of the same molecule?
Answer: Its Activity is “inactive”.

Question: What about the Activity (A-375 [16]) of the same molecule?
Answer: The Activity was “Active”.

Question: And the Activity (A-375 [17])?
Answer: Its Activity is “Active”.

Question: And the Activity (A549 [18])?
Answer: Its Activity is “Active”.

Question: What about the Activity (A549 [19]) of the same molecule?
Answer: Its Activity is “Active”.

Question: What about the Activity (A549 [20]) of the same molecule?
Answer: The Activity was “Active”.

Question: And the Activity (A549 [21])?
Answer: Its Activity is “Active”.

Question: And the IC50 (A549 [22])?
Answer: The IC50 was 2000 nM.

Question: And the Activity (A549 [23])?
Answer: Its Activity is “inactive”.

Question: And the Activity (A-375 [24])?
Answer: Its Activity is “Active”.

Question: What about the Activity (A549 [25]) of the same molecule?
Answer: The Activity was “Active”.

Question: What about the “fold change (FC)” value (A549 [26]) of the same molecule?
Answer: The value was greater than 3.

Question: What about the Activity (A-375 [27]) of the same molecule?
Answer: Its Activity is “Active”.

Question: And the Activity (A549 [28])?
Answer: The Activity was “Active”.

Question: What about the Activity [29] of the same molecule?
Answer: The Activity was “inactive”.

Question: And the Activity (A549 [30])?
Answer: The Activity was “Active”.

Question: And the Activity (A-375 [31])?
Answer: Its Activity is “Active”.

Question: And the inhibition (A-375 [32])?
Answer: Its inhibition is “Active”.

Question: And the Activity (A549 [33])?
Answer: The Activity was “Active”.

Question: What about the IC50 (A-375 [34]) of the same molecule?
Answer: The IC50 was 1200 nM.

Question: And the inhibition (A549 [35])?
Answer: The inhibition was “Active”.

Question: What about the Activity (A549 [36]) of the same molecule?
Answer: Its Activity is “Active”.

Question: What about the Activity (A549 [37]) of the same molecule?
Answer: The Activity was “Active”.

Question: What about the Activity (A549 [38]) of the same molecule?
Answer: Its Activity is 9%.

Question: And the Activity (A549 [39])?
Answer: Its Activity is 29%.

From ChEMBL document CHEMBL4334468, “Exploring Mitochondria-Mediated Intrinsic Apoptosis by New Phytochemical Entities: An Explicit Observation of Cytochrome c Dynamics on Lung and Melanoma Cancer Cells” (J Med Chem, 2019)
